From PubChem BioAssay
This is a sample that favours compounds with a hit; in the whole collection about 3.7% have one here.
Kir21 block: inhibitors of mouse Kir2.1 inward-rectifier potassium channel | HEK293-Kir2.1, FluxOR thallium flux fluorescence; hits give low values | B-score at 10 µM | hit rate 0.85% among 310,000 | AID 1672;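 active = fluorescence ratio B-score at or below minus 3 SD of library scores, with starting-brightness B-score within 2 SD, cut at about -4.2 in these data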;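 also: channel flux triggered by added potassium and thallium sulfate stimulus; B-score of peak minus minimum fluorescence over baseline after thallium stimulus; more negative B-score means stronger Kir2.1 block with less thallium influx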
KCNK3 inh: human KCNK3 channel inhibition, primary screen; O14649; CHO-KCNK3 thallium flux, FluxOR fluorescence; hits give low values; B-score at 10 µM; hit rate 0.84% among 340,000;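 active = B-score under library mean minus 4 SD, starting fluorescence ratio at most library mean plus 5 SD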;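 also: more negative B-score means stronger inhibition of thallium flux through KCNK3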
hERG protect: shields human hERG channel from block by proarrhythmic agents; Q12809; CHO-hERG, FluxOR thallium flux, dofetilide IC70 present; activation (rescue from dofetilide block), less the hit threshold, % at 10 µM; hit rate 0.51% among 310,000;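 active = activation above the mean of controls blocked by dofetilide plus 5 SD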;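 also: thallium influx through hERG after potassium depolarization seen as dye fluorescence rise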
Target sequence (Q12809 whole entry, looked up): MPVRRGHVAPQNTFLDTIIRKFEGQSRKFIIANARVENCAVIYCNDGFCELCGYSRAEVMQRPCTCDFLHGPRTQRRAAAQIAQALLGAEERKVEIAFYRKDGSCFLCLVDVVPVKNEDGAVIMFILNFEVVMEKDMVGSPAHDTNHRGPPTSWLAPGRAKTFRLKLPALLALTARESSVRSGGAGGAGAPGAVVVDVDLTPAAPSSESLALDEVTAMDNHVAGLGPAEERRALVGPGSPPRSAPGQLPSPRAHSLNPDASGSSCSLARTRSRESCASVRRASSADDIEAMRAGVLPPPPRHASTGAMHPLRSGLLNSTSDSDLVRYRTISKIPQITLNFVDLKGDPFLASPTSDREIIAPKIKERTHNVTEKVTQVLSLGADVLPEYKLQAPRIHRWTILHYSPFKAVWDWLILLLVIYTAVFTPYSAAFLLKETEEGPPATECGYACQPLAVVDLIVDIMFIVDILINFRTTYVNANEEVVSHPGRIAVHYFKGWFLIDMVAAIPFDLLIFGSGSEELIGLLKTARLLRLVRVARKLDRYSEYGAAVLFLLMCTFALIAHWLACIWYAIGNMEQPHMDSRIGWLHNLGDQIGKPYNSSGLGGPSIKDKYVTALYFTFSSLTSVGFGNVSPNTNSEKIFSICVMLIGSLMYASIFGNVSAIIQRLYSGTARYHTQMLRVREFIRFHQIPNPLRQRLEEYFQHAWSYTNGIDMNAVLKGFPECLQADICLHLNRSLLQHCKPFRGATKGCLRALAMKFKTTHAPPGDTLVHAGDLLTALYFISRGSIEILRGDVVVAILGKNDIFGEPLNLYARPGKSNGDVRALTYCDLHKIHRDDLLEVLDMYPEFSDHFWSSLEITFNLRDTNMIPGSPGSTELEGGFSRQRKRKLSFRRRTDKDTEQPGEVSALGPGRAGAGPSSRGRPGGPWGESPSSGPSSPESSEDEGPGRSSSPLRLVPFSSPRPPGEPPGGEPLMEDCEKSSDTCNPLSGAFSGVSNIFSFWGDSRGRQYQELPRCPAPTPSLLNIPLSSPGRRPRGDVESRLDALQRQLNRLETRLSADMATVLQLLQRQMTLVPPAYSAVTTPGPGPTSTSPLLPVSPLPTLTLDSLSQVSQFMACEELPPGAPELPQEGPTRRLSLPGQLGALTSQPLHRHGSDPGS
KCNK9 block: blocks the human KCNK9 two-pore domain potassium channel. Q9NPC2. HEK293 KCNK9, FluxOR thallium flux fluorescence; hits give low values. B-score at 10 µM. hit rate 1.2% among 310,000;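 active = ratio B-score over 3 SD below the library mean, with starting fluorescence within 5 SD of its mean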;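 also: negative B-score means less thallium flux so channel inhibition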
KCNQ1 pot: human KCNQ1 channel potentiation or activation; P51787; CHO-K1 KCNQ1, thallium flux FluxOR fluorescence; hits give high values; B-score at 10 µM; hit rate 0.35% among 310,000; AID 2648;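 active = fluorescence ratio B-score, a plate-corrected score, at least three library SD, with initial intensity B-score within 5 SD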
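Test system: CHO-K1 cells stably expressing KCNQ1 / Medium: assay buffer / Also added: depolarizing K+/Tl+ stimulus, K2SO4 and Tl2SO4 each 12.5 mM in 5x stock / Incubation: 90 min dye loading and 20 min compound exposure, both at room temperature / Signal: thallium influx via FluxOR fluorescence, kinetic imaging / Evaluation: B score of baseline-normalized fluorescence ratio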
KCNQ1 block: blocks the human KCNQ1 potassium channel. CHO-K1 KCNQ1, FluxOR thallium flux fluorescence; hits give high values. B-score at 10 µM. hit rate 1.3% among 310,000;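 active = compounds whose thallium flux B-score, printed positive for inhibition, exceeds three library SD while starting fluorescence stays within three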;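 also: channel opened by potassium depolarization with thallium stimulus after 20 min compound exposure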
Of the large screens only hits and unclear results are named; the others gave an inactive call.

O=C(Nc1nc2n(n1)C(c1ccccc1)CC(c1ccc(Cl)cc1)N2)c1ccco1 (configuration not stated)	KCNK9 block -6.95
Cc1ccccc1OCCNc1cc(N2CCNCC2)ccc1[N+](=O)[O-]	Kir21 block -8.09 (no result: KCNK3 inh)
CCOc1ccc2c(c1)sc(N)[n+]2Cc1cc(C)cc2cccnc12	Kir21 block -4.34
CCN(CC)CCNC(C(=O)Nc1cccc(C(C)=O)c1)c1ccccc1 (configuration not stated)	none
Cc1cc(N2CCCN(C)CC2)nc2cc(Cl)ccc12	Kir21 block -4.6
CCOC(=O)COn1c(-c2cccc(Cl)c2)nc2ccc([N+](=O)[O-])cc21	KCNQ1 block 6
COc1ccc(-n2c(SCc3ccc([N+](=O)[O-])cc3)nnc2-c2ccc(C)cc2)cc1	none
O=[N+]([O-])c1ccc(NC(=S)NCCc2ccc(F)cc2)cc1	Kir21 block -5.2, KCNQ1 block 6
C=C1/C=C(\C)C(C)(O)CC(O)CC(=O)C(O)C(O)C(C)CC(C)OC(=O)/C(C)=C/CC/C=C/C(OC)C(O)CC(C)C1 (configuration not stated)	none (no result: Kir21 block, hERG protect, KCNK9 block, KCNQ1 pot, KCNQ1 block)
CC(C)(C)c1ccc(C(=O)CC(=O)c2cc(Cl)ccc2O)cc1	hERG protect 7.7
CCOC(=O)N1CCC(n2c(SCC(=O)NCCc3ccc(S(N)(=O)=O)cc3)nc3ccccc3c2=O)CC1	none
O=C(O)C(Cc1ccccc1)N1C(=O)c2c(Cl)c(Cl)c(Cl)c(Cl)c2C1=O (configuration not stated)	KCNQ1 block 6
CCCCCC(=O)Nc1nc(C)c(-c2csc(Nc3cc(OC)ccc3OC)n2)s1	KCNK9 block -7.25
Cc1cc(/C=N/NC(=O)c2ccc(O)cc2)c(C)n1CC(C)C	none
COc1ccccc1N1CCN(C(c2ccccc2Cl)c2nnnn2C(C)(C)C)CC1 (configuration not stated)	none (no result: Kir21 block, hERG protect, KCNK9 block, KCNQ1 pot, KCNQ1 block)
Cc1nn(-c2ccc(Cl)cc2Cl)c(=O)c2ccccc12	none
CC1CCCN(C(=O)c2ccc(NC(=O)CC3SC(N4CCCC4)=NC3=O)cc2)C1 (configuration not stated)	none
COc1ccc(N2CCN(S(=O)(=O)c3ccc4c(c3)NC(=O)C(C)S4)CC2)cc1 (configuration not stated)	none
O=C(NC(=S)Nc1ccc(N2CCCCC2)cc1)c1ccco1	hERG protect 5.6, KCNQ1 pot 9
Clc1ccc(OCc2nc(-c3ccc(Br)o3)no2)cc1	none
Cc1ccc(O)c(CN(C)Cc2cc(C)ccc2O)c1	none (no result: Kir21 block, hERG protect, KCNK9 block, KCNQ1 pot, KCNQ1 block)
Cc1ccc(/C(N)=N/OC(=O)C(C)c2ccc([N+](=O)[O-])cc2)cc1 (configuration not stated)	none
O=C(NC(=S)N(CC1CCC1)CC1CCCO1)c1cccc([N+](=O)[O-])c1 (configuration not stated)	hERG protect 7.9, KCNQ1 pot 16
O=[N+]([O-])c1ccc(S(=O)(=O)N/N=C/c2ccsc2)cc1	none
CCOC(=O)c1ccc2c(c1)n(CC)c(/C=C/Nc1ccccc1)[n+]2CC	KCNQ1 block 13
CCOC(=O)c1c(NC(=O)CCS(=O)(=O)c2ccccc2)sc2c1CCN(C(C)C)C2	none
CCOC(=O)c1ccc(S(=O)(=O)N2CC(=O)Nc3ccccc32)cc1	none
COc1ccc(C(C(=O)NC2CCCCC2)N(Cc2ccco2)C(=O)c2snc(C(N)=O)c2N)cc1 (configuration not stated)	KCNQ1 block 9
COC(=O)Cn1c(N)[n+](Cc2ccccc2)c2ccccc21	none
CCN(CC)c1nc(N)c2c(N)nc3c(c2c1C#N)CC(c1ccccc1)O3 (configuration not stated)	none
Cc1cccc(N2CCN(S(=O)(=O)c3ccc(Cl)nc3)CC2C)c1 (configuration not stated)	none (no result: Kir21 block, hERG protect, KCNK9 block, KCNQ1 pot, KCNQ1 block)
CCc1ccc(/C=C2\Oc3c(ccc(O)c3CN3CCN(CCO)CC3)C2=O)cc1	KCNQ1 block 11
COc1cc(/C=N/N(c2ccccc2)c2ccccc2)ccc1O	KCNQ1 block 11
CCn1nc(C(=O)Nc2ccccc2C)c(Cl)c1Cl	none
CC(C)(C)C(=O)NC(=S)NNC(=O)c1ccc(Cl)cc1Cl	KCNQ1 pot 16
CC(C)c1ccc(N(CC(=O)NC2CCCC2)C(=O)CCC(=O)Nc2ccccn2)cc1	none
O=C(Nc1ccc(Br)cc1)C1OCCc2ccccc21 (configuration not stated)	none
COc1cc(CNCCCN2CCOCC2)cc(Br)c1OCc1ccc(Cl)cc1	Kir21 block -8.2
COc1ccc(C(=O)NNC(=O)C(=O)Nc2ccc(C)c(Cl)c2)cc1	hERG protect 97, KCNQ1 pot 58
CC(=NC1CCCC1)c1c(C)[nH]n(-c2nc3ccccc3s2)c1=O	hERG protect 6.2
Cc1cc(C)n2nc(Sc3ncccc3[N+](=O)[O-])nc2n1	none
OCCNc1nc(N2CCCCC2)nc2ccccc12	none
O=C(CNC(=O)Cc1ccccc1)NCc1cccc(C(F)(F)F)c1	none
COc1ccc(C(=O)NCCCNC(=O)c2cnccn2)cc1	none
Cc1cccc(NC(=O)CC(=O)Nc2cccc(C)c2)c1	none
O=C(CN1CCCC1)Nc1ccccc1C(=O)c1ccccc1	none
CC1=NN(c2ccc(C)c(C)c2)C(=O)C1C(c1cccc(O)c1)C1C(=O)N(c2ccc(C)c(C)c2)N=C1C (configuration not stated)	KCNK9 block -9.8
COc1ccc(CNC(=O)CN(C)Cc2ccc(SC)cc2)cc1	Kir21 block -6.8
Clc1ccc(N=C2SCCS2)cc1	none
Cc1c(-c2nc(-c3ccncc3)no2)cccc1[N+](=O)[O-]	KCNQ1 pot 11
O=C(N/N=C1/C(=O)c2cccc3cccc1c23)c1ccc(Cl)cc1	hERG protect 53, KCNQ1 pot 41
O=C(/C=C/c1ccc([N+](=O)[O-])cc1)NCCOc1ccc(F)cc1	hERG protect 5.5
COc1ccc(NC(=O)C2CCCN2S(=O)(=O)c2cccs2)c([N+](=O)[O-])c1 (configuration not stated)	none
COC(=O)C/C=N/N=C1/NC(=O)/C(=C/C(=O)O)S1	none
CC1CC(C)CN(CCOc2ccccc2-c2ccccc2)C1 (configuration not stated)	Kir21 block -6.33
CC1(C(=O)N2CCN(C(=O)c3ccco3)CC2)CC1(Br)Br (configuration not stated)	none
O=C(NC1CCCc2ccccc21)C(Cc1ccccc1)NS(=O)(=O)c1cccs1 (configuration not stated)	none
CCCC(C(=O)NCCC(C)C)N(Cc1ccccc1)C(=O)c1snc(C(N)=O)c1N (configuration not stated)	none
COc1ccccc1NC(=O)C(C)OC(=O)C1COc2ccccc2O1 (configuration not stated)	none (no result: Kir21 block, hERG protect, KCNK9 block, KCNQ1 pot, KCNQ1 block)
CCCCc1cc(=O)oc2c(C)c(OCC(=O)N3CCC(C(=O)O)(c4ccccc4)CC3)ccc12	none
N#Cc1cccc(NC(=O)NCCc2c[nH]c3ccccc23)c1	none
Cc1ccc(-n2nc3c(N4CCC(C(=O)NCc5ccccc5C)CC4)nnc(C)c3c2C)cc1	KCNQ1 block 7
CCSc1nnc(-c2ccc(C)cc2)c2ccccc12	KCNK9 block -7
